From PubChem BioAssay
M1 antag: human M1 muscarinic receptor antagonists, primary screen, CHO-K1 cells, Fluo-8 calcium fluorescence, 1536-well; Muscarinic acetylcholine receptor M1 (Homo sapiens), P11229; CHO-K1 hM1, ACh EC80 antagonist; inhibition, % at 3 µM; hit rate 1.3% among 360,000;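 active = percent inhibition above its own plate's cutoff, namely the mean of that plate's compound wells plus 3 SD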;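 also: peak over basal fluorescence ratio during 140 s after agonist addition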
TAAR1 ag: human TAAR1 agonists, primary screen, Fluo-8 calcium fluorescence, CHO RD-HGA16 cells. Trace amine-associated receptor 1 (Homo sapiens), Q96RJ0. vehicle wells 0%, saturating PEA agonist 100%. activation, % at 3 µM. hit rate 0.99% among 360,000. AID 624467, 2012;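 active = activation above the mean activation of all test compounds in the run plus 3 SD, cut at about 38% in these data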
Target sequence (Q96RJ0 whole entry, looked up): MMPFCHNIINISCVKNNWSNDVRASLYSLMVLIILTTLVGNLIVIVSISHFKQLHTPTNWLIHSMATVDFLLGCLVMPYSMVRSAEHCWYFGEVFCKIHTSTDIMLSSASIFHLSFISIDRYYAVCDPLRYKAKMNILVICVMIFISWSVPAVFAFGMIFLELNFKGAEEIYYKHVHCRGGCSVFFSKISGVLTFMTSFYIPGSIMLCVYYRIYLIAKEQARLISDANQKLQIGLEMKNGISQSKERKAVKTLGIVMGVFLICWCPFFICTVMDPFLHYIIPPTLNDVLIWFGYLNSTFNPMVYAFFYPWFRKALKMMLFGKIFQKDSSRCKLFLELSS
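System: CHO-derived RD-HGA16 cells with stable Gα16 and human TAAR1. Times: 17-24 h plating, Fluo-8 75 min 37 °C, 30 min RT. Measured by: calcium-sensitive Fluo-8 signal, excitation 470-495, emission 515-575 nm. Read-out basis: % activation relative to PEA EC100 response. Control set: DMSO and PEA EC100. Repeats: no replicates (n 1).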
TAAR1 antag: human TAAR1 antagonists, primary screen, Fluo-8 calcium fluorescence, CHO RD-HGA16 cells | Trace amine-associated receptor 1 (Homo sapiens), Q96RJ0 | antagonist | inhibition, % at 3 µM | hit rate 1.5% among 360,000 | AID 624466, 2012;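 active = inhibition above a per-plate cutoff, the mean inhibition of test compounds on that plate plus 3 SD, cut at about 49% in these data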
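Material: RD-HGA16 CHO cells with stable hTAAR1 and Gα16; Dosing: single nominal final test compound concentration of 3 µM; Schedule: seeding 17-24 h prior, 75-min 37 °C, 30-min RT dye loading; Detection: kinetic Fluo-8 calcium fluorescence measurement; Measure: % inhibition from peak post-agonist over basal fluorescence ratio; Benchmarks: vehicle and agonist controls.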
M1 ag: human M1 muscarinic receptor agonists, primary screen, Fluo-8 calcium fluorescence, CHO-K1 cells, HTS; CHO-K1 hM1, agonist mode; 0% DMSO, 100% acetylcholine EC100; AID 588814, 2011; Muscarinic acetylcholine receptor M1 (Homo sapiens), P11229; hit rate 0.33% among 360,000; activation, % at 3 µM;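 active = activation above the run's mean compound activation plus 3 SD, cut at about 16% in these data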;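 also: peak over basal fluorescence ratio within a 140 s kinetic read after compound addition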
CHRM1 PAM: human M1 muscarinic receptor positive allosteric modulators, primary screen, CHO-K1 cells, Fluo-8 calcium fluorescence, 1536-well; activation, % at 3 µM; Muscarinic acetylcholine receptor M1 (Homo sapiens), P11229; CHO-K1 hM1, ACh EC20; 0% = ACh EC20, 100% = maximal ACh; AID 588819, 2011; hit rate 0.088% among 360,000; in the data active = activation above about 19%, passing the limit was not always enough
Of the large screens only hits and unclear results are named; the others gave an inactive call. Rows were chosen to be rich in hits. Some 3.4% of all compounds tested hit in one or more screens of this group.

N#C/C(=C\C=C\c1ccccc1)C(=O)Nc1ccccc1	none
CCCc1cc(=O)oc2c3c(cc(OCC(=O)NCc4ccncc4)c12)OC(C)(C)CC3	TAAR1 antag 49
O=C(NNC(=S)NC(=O)c1ccccc1[N+](=O)[O-])c1ccccc1	none
COc1cccc(CN2CC(C(=O)NCCCn3ccnc3C)CCC2=O)c1 (stereo unspecified)	none
COc1ccc(C2(c3ccc(OC)cc3)NC(=O)N(CC(=O)Nc3ccc(OC(F)F)cc3)C2=O)cc1	none
CC1CCCN(CCCOc2ccc(Br)cc2Cl)C1 (stereo unspecified)	none
O=S(=O)(c1ccc(NC(=S)NCc2ccc(F)cc2)cc1)N1CCOCC1	TAAR1 ag 44
CN[C@@H]1CC[C@H](c2ccc(Cl)c(Cl)c2)c2ccccc21	TAAR1 ag 45 (no result: M1 antag, M1 ag, CHRM1 PAM)
O=C(CN1CCc2ccccc21)Nc1ccc2c(c1)OCCCO2	none
Brc1ccc(-c2c[n+]3c(n2-c2ccccc2)SCC3)cc1	M1 antag 72.9
O=C(NC1CCCC1)C1CCCN(S(=O)(=O)c2ccc(F)cc2)C1 (stereo unspecified)	none
C[C@H](CO)N1C[C@H](C)[C@@H](CN(C)S(=O)(=O)c2ccccc2)Oc2ccc(NC(=O)NC3CCCCC3)cc2C1=O	M1 antag 39
COc1ccc(NC(=O)C2(C)CCN2C2Cc3ccccc3C2)cc1OC (stereo unspecified)	none
O=[N+]([O-])c1ccccc1NC1CCN(Cc2ccccc2)CC1	M1 antag 47
CCN1CCN(c2ccc(NC(=O)c3ccc(C#N)cc3F)cc2Cl)CC1	M1 antag 54
CCCN1CCN(CCCNC(=O)c2ccc3c(c2)NC(=O)c2ccccc2S3)CC1	M1 antag 42
Nc1nonc1N/N=C\c1ccccc1	TAAR1 ag 40.8
COc1ccc(C(=O)C[n+]2ccc3c(c2)nc(-c2ccccc2)n3C)cc1	M1 antag 57
CN(C)CC(=O)N1c2ccccc2Sc2ccc(Cl)cc21	M1 antag 99
CN[C@H]1C[C@@H](c2ccccc2Br)N(C(C)=O)C[C@H]1CO	none (no result: M1 antag, M1 ag, CHRM1 PAM)
COc1ccccc1CCn1cnc(-c2ccc(F)cc2)c1C(C)C	none (no result: M1 antag, M1 ag, CHRM1 PAM)
Fc1cccc(Cl)c1C1SCc2nc3ccccc3n21 (stereo unspecified)	none
Cc1cccnc1C(NC(=O)C1CCN(Cc2cn(C)c3ccccc23)CC1)c1ccc(Cl)cc1 (stereo unspecified)	none
C[C@H](O)[C@@H]1CN2CCc3c([nH]c4ccccc34)[C@@H]2C[C@@H]1N(C)C(=S)NCCc1ccccc1	TAAR1 ag 78, TAAR1 antag 66
Fc1cccc(Cl)c1CN1CCN(c2ncc(Cc3ccccc3)cn2)CC1	none (no result: M1 antag, M1 ag, CHRM1 PAM)
Cc1ccc(NC(=O)NCc2ccco2)cc1[N+](=O)[O-]	none (no result: M1 antag, M1 ag, CHRM1 PAM)
COc1cc(CCC(=O)OCC(=O)Nc2sccc2C(N)=O)cc(OC)c1OC	M1 antag 36.9
COC(=O)c1cc2c(c3c4ccccc4n(S(=O)(=O)c4ccc(C)cc4)c13)C(=O)N(Cc1ccccc1)C2	none (no result: M1 antag, M1 ag, CHRM1 PAM)
CCOC(=O)CNC(=O)N(C)[C@H]1C[C@H]2c3[nH]c4c(-c5ccccc5)cccc4c3CCN2C(=O)[C@H]1[C@H](C)O	none (no result: M1 antag, M1 ag, CHRM1 PAM)
COc1cc2c(cc1NC(=O)CN1CCN(S(=O)(=O)c3ccc(C)cc3)CC1)oc1ccccc12	CHRM1 PAM 22.9
COc1ccc(OC)c(CCNC(=O)c2cccc(NC(=O)C3=C(C)OCCS3)c2)c1	TAAR1 antag 57
CC1=CC2=NC(=O)/C(=C/c3coc4ccc(Cl)cc4c3=O)C(=N)N2O1	TAAR1 ag 43, M1 ag 29
COc1ccc(/C=C/C(=O)Nc2cccc(S(=O)(=O)NC3=NCCCCC3)c2)cc1	none
Cc1onc(-c2ccccc2)c1C(=O)Nc1nc(-c2ccc(F)c(F)c2)cs1	TAAR1 ag 39
CSCc1cc(C(=O)NCCN2CCOCC2)c(N)s1	none (no result: M1 antag, M1 ag, CHRM1 PAM)
Cc1ccc(C(=O)c2cc([N+](=O)[O-])ccc2N2CCN(C)CC2)cc1	none
COc1cccc(C(=O)OC(C)CN2CCCC2)c1 (stereo unspecified)	M1 antag 38.5
